As a reminder, the IC50 is the concentration at which inhibition is half-maximal. A lower IC50 goes with higher potency. Usually inhibition stands for the percentage by which the read-out fell short of the control.

The source of these data is paper PMC7559877 (iScience, 2020).

In experiment [1] the test system is JE6.1. The experiment is described as follows: Tumoricidal activity against human lymphoma cell line JE6.1. Type of experiment: cell-based.
The subject of experiment [2] is CD4+CD25+FOXP3+ Treg cells. Nature of the experiment: Flow cytometry of CD4+CD25+FOXP3+ Treg cells in DL mice. Type of experiment: in vivo. Particulars: in the spleen (so in the source); DL mouse 19.4%; Figure 2I. Background: Flow cytometry measures light scatter and fluorescence of single cells or particles in a stream.
Experiment [3] has as its system U937. The experiment is described as follows: Tumoricidal activity against human lymphoma cell line U937. It counts as cell-based. Particulars: U-937.
For experiment [4], the system named is Raji. The experiment is described as follows: Tumoricidal activity against human lymphoma cell line Raji. Type of experiment: cell-based.
Experiment [5] deals with DL tumor cells. Nature of the experiment: In vitro tumoricidal activity. It counts as cell-based, murine. The note with it: Mus musculus, read-out: growth inhibition, highest inhibition recorded.
Experiment [6] has as its system IFN-γ. The experiment is described as follows: IFN-γ production by CTLs derived from treated DL mice. It counts as in vivo. Particulars: CD8+ T cells; text to Figure 5K. The gist of the method:
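CD8+ T cells (CTLs) are taken from DL lymphoma-bearing mice treated with oral test compound plus rIL15-activated dendritic cells and compared with cells from untreated DL mice. IFN-γ is read by flow cytometry histogram. Data shown are representative of four experiments (n = 4).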

Experiment [7] deals with THP-1. Nature of the experiment: Tumoricidal activity against human lymphoma cell line THP-1. It counts as cell-based.

Regarding `Cc1cccc(-c2nn3c(c2-c2ccnc4ccc(C(N)=O)cc24)CCC3)n1` [galunisertib], the concentration for half-maximal inhibition (IC50) was determined as 0.164 µM in experiment [1], 0.124 µM in experiment [3], 0.776 µM in experiment [4] and 0.108 µM in experiment [7]. Moreover, the “CD4+CD25+ cells” value in experiment [2] is “intermediate effect”. Besides, in experiment [5], the inhibition at 10 µM was approximately 80%. For the same compound, the “IFN-γ in T cells derived from treated animals” value in experiment [6] was found to be 52%.
